In ChEMBL document CHEMBL4765452, “Discovery of (E)-N-(4-methyl-5-(3-(2-(pyridin-2-yl)vinyl)-1H-indazol-6-yl)thiazol-2-yl)-2-(4-methylpiperazin-1-yl)acetamide (IHMT-TRK-284) as a novel orally available type II TRK kinase inhibitor capable of overcoming multiple resistant mutants” (Eur J Med Chem, 2020):

Experiments:
[1] = Cmax in mouse at 10 mg/kg, po; format: ADME, organism-based; parameters: route oral, dose 10 mg/kg; details: in vivo
[2] = Half life in Beagle dog at 1 mg/kg, iv; format: ADME, organism-based, Canis lupus familiaris; details: in vivo
BaF3 [3] = assay: Inhibition of LMNA fused TRKA V573M mutant (unknown origin) transfected in mouse BAF3 cells assessed as growth inhibition after 72 hrs by CCK8 assay; format: cell-based; details: Homo sapiens
[4] = Apparent volume of distribution in Sprague-Dawley rat at 1 mg/kg, iv; format: ADME, organism-based; details: in vivo, read-out: Vz
[5] = AUC (0 to t) in mouse at 1 mg/kg, iv; format: ADME, organism-based; parameters: dose 1 mg/kg; details: in vivo
Summary of the method: (§1)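 Intravenous and oral arms were run in parallel in each species (mice, Sprague Dawley rats, beagle dogs). Exposure is reported as AUC0-t in ng/mL·h.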

BaF3 [6] = assay: Antitumor activity against mouse BAF3 cells harboring TEL fused TRKB allografted in nude mouse assessed as tumor growth inhibition administered orally once daily for 10 days; format: functional, cell-based; details: dose 40-80 mg/kg/day, time 10.0 day
Summary of the method: (§2)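 Nu/nu mice given 1 million BaF3 cells (TEL-TRKA, TEL-TRKB, TEL-TRKC, LMNA-TRKA-F589L or LMNA-TRKA-G667S) in DMEM, 1:1 with matrigel, injected subcutaneously into the right flank; oral gavage began at 200–400 mm³, 5 mice per group, compound in 0.5% methylcellulose/0.4% Tween 80 in ddH₂O, 10 days; tumor volume [(W²×L)/2] and body weight recorded daily; TGI versus vehicle.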

BaF3 [7] = assay: Antitumor activity against mouse BAF3 cells harboring LMNA fused TRKA-F589L mutant allografted in nude mouse assessed as tumor growth inhibition at 40 mg/kg, po administered once daily for 10 days relative to control; format: functional; details: 240 h, time 10 day, read-out: TGI; summary of the method: as §2
[8] = Toxicity in mouse xenografted with mouse BAF3 cells harboring TEL fused TRKC assessed as effect on body weight at 40 to 80 mg/kg, po administered once daily for 10 days; format: organism-based; details: in vivo, 240 h, dose 40-80 mg/kg/day, time 10 day
Summary of the method: (§3)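 nu/nu mice were given subcutaneous right-flank implants in 1:1 DMEM/matrigel: 1 million BaF3 fusion cells or 5 million KM-12-LUC cells. Oral gavage started at 150–200 mm3 (xenograft) or 200–400 mm3 (allograft). Dosing used 40 or 80 mg/kg in HKI vehicle (0.5% methylcellulose/0.4% Tween 80 in ddH2O), with 5 mice per group. Body weight was recorded daily and behaviour observed.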

BaF3 [9] = assay: Antitumor activity against mouse BAF3 cells harboring LMNA fused TRKA-G667S mutant allografted in nude mouse assessed as tumor growth inhibition at 80 mg/kg, po administered twice daily for 10 days relative to control; format: functional; details: 240 h, time 10 day, read-out: TGI; summary of the method: as §2
[10] = Tmax in mouse at 1 mg/kg, iv; format: ADME, organism-based; details: in vivo
Summary of the method: (§4)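 Single-dose PK in mice, Sprague Dawley rats and beagle dogs, given i.v. (1 mg/kg) or p.o. (10 mg/kg mice and rats; 5 mg/kg dogs). AUC0-t, T1/2, Tmax and oral bioavailability (F) derived from plasma profiles.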

BaF3 [11] = assay: Antitumor activity against mouse BAF3 cells harboring TEL fused TRKC allografted in nude mouse assessed as tumor growth inhibition at 80 mg/kg, po administered once daily for 10 days relative to control; format: functional; details: 240 h, time 10 day, read-out: TGI; summary of the method: as §2
[12] = Cmax in Beagle dog at 1 mg/kg, iv; format: ADME, organism-based, Canis lupus familiaris; parameters: route intravenous, dose 1 mg/kg; details: in vivo
BaF3 [13] = assay: Inhibition of LMNA fused TRKA G667S mutant (unknown origin) transfected in mouse BAF3 cells assessed as growth inhibition after 72 hrs by CCK8 assay; format: cell-based; details: Homo sapiens
[14] = Antitumor activity against human […] cells xenografted in nude mouse assessed as tumor growth inhibition at 80 mg/kg, po administered once daily for 10 days relative to control; format: functional; details: KM12-Luc, 240 h, time 10 day, read-out: TGI
Summary of the method: (§5)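 Nu/nu mice given 5 million KM-12-LUC cells in DMEM, 1:1 with matrigel, injected subcutaneously into the right flank; oral gavage started at tumor size 150–200 mm³, 5 mice per group, compound in 0.5% methylcellulose/0.4% Tween 80 in ddH₂O; body weight and tumor volume [(W²×L)/2] measured daily; TGI versus vehicle.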

[15] = Antitumor activity against human […] cells xenografted in nude mouse assessed as tumor growth inhibition at 40 mg/kg, po administered once daily for 10 days relative to control; format: functional; details: KM12-Luc, 240 h, time 10 day, read-out: TGI; summary of the method: as §5
[16] = Toxicity in mouse xenografted with mouse BAF3 cells harboring TEL fused TRKA assessed as effect on body weight at 40 to 80 mg/kg, po administered once daily for 10 days; format: organism-based; details: in vivo, 240 h, dose 40-80 mg/kg/day, time 10 day; summary of the method: as §3
[17] = AUC (0 to t) in Sprague-Dawley rat at 1 mg/kg, iv; format: ADME, organism-based; parameters: dose 1 mg/kg; details: in vivo; summary of the method: as §1
[18] = Apparent clearance in Beagle dog at 5 mg/kg, po; format: ADME, organism-based, Canis lupus familiaris; details: in vivo, read-out: CLz/F (converted)
[19] = target: Platelet-derived growth factor receptor beta (Homo sapiens, UniProt P09619); assay: Inhibition of human PDGFR beta by Z-LYTE or ADP-Glo assay
Summary of the method: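 Purified kinase proteins tested biochemically in Z'LYTE or ADP-Glo format.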

BaF3 [20] = assay: Antitumor activity against mouse BAF3 cells harboring TEL fused TRKC allografted in nude mouse assessed as tumor growth inhibition at 40 mg/kg, po administered once daily for 10 days relative to control; format: functional; details: 240 h, time 10 day, read-out: TGI; summary of the method: as §2
[21] = Toxicity in mouse xenografted with mouse BAF3 cells harboring TEL fused TRKB assessed as effect on animals behaviour at 40 to 80 mg/kg, po administered once daily for 10 days; format: organism-based; details: in vivo, 240 h, dose 40-80 mg/kg/day, time 10 day; summary of the method: as §3
[22] = Oral bioavailability in mouse at 10 mg/kg; format: ADME, organism-based; details: in vivo; summary of the method: as §4
[23] = Toxicity in mouse xenografted with human […] cells assessed as effect on body weight at 40 to 80 mg/kg, po administered once daily for 10 days; format: organism-based; details: in vivo, 240 h, dose 40-80 mg/kg/day, time 10 day; summary of the method: as §3
[24] = Oral bioavailability in Beagle dog at 5 mg/kg; format: ADME, organism-based, Canis lupus familiaris; details: in vivo; summary of the method: as §4
[25] = Apparent clearance in Beagle dog at 1 mg/kg, iv; format: ADME, organism-based, Canis lupus familiaris; details: in vivo
[26] = Cmax in Sprague-Dawley rat at 1 mg/kg, iv; format: ADME, organism-based; parameters: route intravenous, dose 1 mg/kg; details: in vivo
[27] = Apparent volume of distribution in Sprague-Dawley rat at 10 mg/kg, po; format: ADME, organism-based; details: in vivo
[28] = Half life in mouse at 1 mg/kg, iv; format: ADME, organism-based; details: in vivo
BaF3 [29] = assay: Antitumor activity against mouse BAF3 cells harboring LMNA fused TRKA-F589L mutant allografted in nude mouse assessed as tumor growth inhibition at 80 mg/kg, po administered once daily for 10 days relative to control; format: functional; details: 240 h, time 10 day, read-out: TGI; summary of the method: as §2
[30] = target: High affinity nerve growth factor receptor (Homo sapiens, UniProt P04629); assay: Inhibition of TEL fused wild type TRKA (unknown origin) transfected in mouse BaF3 cells assessed as reduction in phosphorylation at Y490 residue after 2 hrs by Western blot analysis; format: cell-based
Summary of the method: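 Isogenic BaF3 lines, made in-house, grown in RPMI 1640 with 10% FBS and 1% penicillin/streptomycin at 37 °C under 5% CO2. Serially diluted compound added for 2 h. Cells collected and lysed, and lysates analysed by western blotting for phospho-TRK. EC50 derived from the blots.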

Sequence of Platelet-derived growth factor receptor beta (P09619 whole entry): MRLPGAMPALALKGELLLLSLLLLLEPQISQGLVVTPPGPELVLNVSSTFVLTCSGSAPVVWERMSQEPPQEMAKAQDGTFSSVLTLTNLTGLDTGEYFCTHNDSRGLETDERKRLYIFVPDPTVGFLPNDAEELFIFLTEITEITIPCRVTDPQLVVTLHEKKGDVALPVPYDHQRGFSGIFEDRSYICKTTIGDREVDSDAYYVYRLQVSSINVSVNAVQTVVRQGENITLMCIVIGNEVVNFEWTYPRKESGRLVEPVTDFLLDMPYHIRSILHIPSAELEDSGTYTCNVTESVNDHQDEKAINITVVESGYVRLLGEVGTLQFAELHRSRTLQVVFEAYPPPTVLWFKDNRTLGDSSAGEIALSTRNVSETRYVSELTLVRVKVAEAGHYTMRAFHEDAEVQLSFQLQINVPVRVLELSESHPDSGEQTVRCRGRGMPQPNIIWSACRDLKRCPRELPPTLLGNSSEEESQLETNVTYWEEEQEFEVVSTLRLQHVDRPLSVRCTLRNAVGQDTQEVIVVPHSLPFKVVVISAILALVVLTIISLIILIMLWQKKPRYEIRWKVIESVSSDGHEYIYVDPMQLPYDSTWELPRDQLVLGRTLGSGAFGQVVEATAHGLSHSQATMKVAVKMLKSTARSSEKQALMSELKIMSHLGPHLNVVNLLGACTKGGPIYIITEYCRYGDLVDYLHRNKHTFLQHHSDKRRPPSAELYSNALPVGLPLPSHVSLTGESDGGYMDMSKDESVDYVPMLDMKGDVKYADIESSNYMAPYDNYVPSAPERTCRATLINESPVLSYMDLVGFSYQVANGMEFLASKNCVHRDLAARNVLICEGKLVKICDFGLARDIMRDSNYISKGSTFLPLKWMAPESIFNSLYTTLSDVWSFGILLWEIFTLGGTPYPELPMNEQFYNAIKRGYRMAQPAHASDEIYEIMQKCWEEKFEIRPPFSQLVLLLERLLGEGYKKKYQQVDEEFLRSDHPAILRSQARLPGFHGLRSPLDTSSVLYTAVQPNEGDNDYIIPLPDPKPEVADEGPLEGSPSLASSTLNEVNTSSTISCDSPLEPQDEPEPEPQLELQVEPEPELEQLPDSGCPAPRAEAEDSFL
Sequence of High affinity nerve growth factor receptor (P04629 whole entry, the tested form may be a part): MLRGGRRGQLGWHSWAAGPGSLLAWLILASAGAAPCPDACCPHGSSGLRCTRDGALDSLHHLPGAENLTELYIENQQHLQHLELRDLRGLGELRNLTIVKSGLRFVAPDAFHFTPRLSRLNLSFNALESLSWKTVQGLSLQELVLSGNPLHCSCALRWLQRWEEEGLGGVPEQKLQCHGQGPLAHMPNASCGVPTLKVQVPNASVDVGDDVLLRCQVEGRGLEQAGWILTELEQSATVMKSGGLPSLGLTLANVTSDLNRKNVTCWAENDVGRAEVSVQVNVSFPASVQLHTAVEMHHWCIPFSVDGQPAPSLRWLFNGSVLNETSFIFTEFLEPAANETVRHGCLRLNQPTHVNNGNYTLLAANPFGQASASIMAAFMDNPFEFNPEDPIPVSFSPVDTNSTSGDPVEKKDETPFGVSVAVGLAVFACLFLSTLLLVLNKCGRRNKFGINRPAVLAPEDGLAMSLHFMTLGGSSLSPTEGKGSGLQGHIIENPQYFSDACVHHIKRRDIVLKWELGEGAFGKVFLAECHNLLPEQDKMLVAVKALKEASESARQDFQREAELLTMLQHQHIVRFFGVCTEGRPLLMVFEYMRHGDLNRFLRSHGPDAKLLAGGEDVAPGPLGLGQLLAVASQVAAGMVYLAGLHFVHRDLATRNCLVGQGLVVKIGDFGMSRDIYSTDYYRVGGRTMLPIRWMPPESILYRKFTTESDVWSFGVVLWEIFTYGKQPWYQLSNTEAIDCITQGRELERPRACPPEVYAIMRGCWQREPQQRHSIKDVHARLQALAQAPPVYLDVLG

Cc1nc(NC(=O)CN2CCN(C)CC2)sc1-c1ccc2c(/C=C/c3ccccn3)n[nH]c2c1
Cmax [1]: 258 ng/mL | t1/2 [2]: 1.8 min | GI50 (BaF3 [3]): 3 nM | Vd [4]: 9.68 L/kg | AUC(0-t) [5]: 748 ng·h/mL | Activity (BaF3 [6]): Dose-dependent effect | inhibition in vivo at 40 mg/kg/day (BaF3 [7]): 80% | Activity [8]: Non-Toxic | inhibition in vivo at 80 mg/kg (BaF3 [9]): 89.1% | Tmax [10]: 1.98 min | inhibition in vivo at 80 mg/kg/day (BaF3 [11]): 57.5% | Cmax [12]: 284 ng/mL | GI50 (BaF3 [13]): 2 nM | inhibition in vivo at 80 mg/kg/day [14]: 94.7% | inhibition in vivo at 40 mg/kg/day [15]: 93.4% | Activity [16]: Non-Toxic | AUC(0-t) [17]: 393 ng·h/mL | CL/F [18]: 140 mL/min/kg | IC50 [19]: 95.7 nM | inhibition in vivo at 40 mg/kg/day (BaF3 [20]): 40.6% | Activity [21]: Non-Toxic | bioavailability [22]: 20% | Activity [23]: Non-Toxic | bioavailability [24]: 35% | CLz/F [25]: 47.68 mL/min/kg | Cmax [26]: 363 ng/mL | Vz [27]: 37.364 L/kg | t1/2 [28]: 156 min | inhibition in vivo at 80 mg/kg/day (BaF3 [29]): 87.7% | EC50 [30]: 26 nM
